V1aR counter = agonists of human V1a receptor, primary screen, counter-screen for OXTR agonist project, fluorescence, CHO-V1R cells | actives 0.25% (n = 320,000) | Fluo-8 calcium fluorescence, agonist mode; 0% DMSO, 100% 3 nM vasopressin | activation, % at 3 µM | Vasopressin V1a receptor (Homo sapiens), P37288 | AID 2797, 2010;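 active = activation above the mean activation of all tested compounds plus 3 SD, per screening run, cut at about 20% in these data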;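 note: signal is peak over basal fluorescence ratio across a 100 second FLIPR read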
OX1R antag-1 = antagonists of human orexin 1 receptor (OX1R); Orexin/Hypocretin receptor type 1 (Homo sapiens), O43613; OX1R-expressing cells, FRET antagonist read-out; inhibition, % at 6.6 µM; actives 1.8% (n = 330,000); AID 485270, 2010; in the data active = inhibition mostly above about 38%, no sharp cut-off; inactive = mostly below about 40%;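 note: 0% = agonist challenge alone and 100% = reference antagonist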
OXTR potentiate = human OXTR potentiators, primary screen, fluorescence, CHO-OTR cells, Fluo-8 calcium. Fluo-8 calcium fluorescence, potentiator mode; 0% = oxytocin EC15, 100% = EC100. actives 0.061% (n = 320,000). Oxytocin receptor (Homo sapiens), P30559. activation, % at 3 µM;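 active = activation above that plate's cutoff, the mean activation of tested compounds plus 3 SD, cut at about 6.6% in these data, passing the limit was not always enough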;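 note: 100% uses oxytocin at 75 nM as the full agonist control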
Target sequence (P30559 whole entry, looked up): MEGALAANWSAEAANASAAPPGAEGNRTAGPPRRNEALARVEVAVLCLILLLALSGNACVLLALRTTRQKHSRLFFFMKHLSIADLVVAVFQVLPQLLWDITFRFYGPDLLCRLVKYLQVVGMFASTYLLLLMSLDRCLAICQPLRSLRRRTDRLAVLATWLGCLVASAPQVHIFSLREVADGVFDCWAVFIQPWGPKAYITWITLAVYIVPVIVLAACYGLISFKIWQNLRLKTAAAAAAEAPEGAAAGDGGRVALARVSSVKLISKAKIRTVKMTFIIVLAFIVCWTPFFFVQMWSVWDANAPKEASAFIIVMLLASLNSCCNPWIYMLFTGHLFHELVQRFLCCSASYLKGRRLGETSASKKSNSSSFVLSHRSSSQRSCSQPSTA
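Assay system: CHO cell line stably expressing human OTR | Also added: Oxytocin at about EC15, sub-maximal agonist stimulus | Times: Compound 6 min at room temperature before oxytocin, 100 s read | Measured by: Fluo-8 intracellular calcium fluorescence, ex 470-495, em 515-575 nm | Controls: EC15 oxytocin alone as 0%, 75 nM oxytocin as 100%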
OXTR ag = human OXTR agonists, primary screen, fluorescence, CHO-OTR cells, Fluo-8 calcium; Oxytocin receptor (Homo sapiens), P30559; Fluo-8 calcium fluorescence; normalized: DMSO 0%, oxytocin 100%; activation, % at 3 µM; actives 0.32% (n = 320,000);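 active = activation above the mean of all tested compounds plus 3 SD, cutoff set per screening run, cut at about 20% in these data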;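 note: peak over basal fluorescence ratio from a 100 s FLIPR kinetic read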
OX1R antag-2 = OX1R (HCRTR1) antagonists, primary screen, fluorescence, CHO/OX1R cells, Fluo-8 calcium, orexin A; Orexin/Hypocretin receptor type 1 (Homo sapiens), O43613; Fluo-8 calcium fluorescence; inhibition, % at 5 µM; actives 0.43% (n = 330,000);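 active = inhibition above its plate's threshold, mean inhibition of all tested compounds on the plate plus 3 SD, cut at about 37% in these data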;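 note: 0% = orexin A challenge wells and 100% = SB-334867-A antagonist wells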
CHO parental Ca = ATP-evoked calcium signal inhibitors, parental CHO, primary screen, counter-screen for OX1R antagonist project, cell-based, fluorescence, Fluo-8 calcium dye; actives 0.63% (n = 330,000); inhibition, % at 5.6 µM; parental CHO-K1, ATP-induced calcium, Fluo-8 fluorescence;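 active = inhibition above that plate's mean sample inhibition plus 3 SD, cut at about 26% in these data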;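 note: 0% = ATP-challenged DMSO wells and 100% = DMSO wells without ATP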
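Material – parental CHO cells · Reagent – ATP stimulus · Compound – single nominal dose of 5.6 µM per compound · Detection – Fluo-8 fluorescence · Read-out basis – percent inhibition of calcium signal · Controls – ATP-challenged DMSO wells low, unchallenged DMSO wells high · Repeats – no replicates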
OXTR ag confirm = human OXTR agonists, confirmation, fluorescence, CHO-OTR cells, triplicate; shares compounds with OXTR ag; Fluo-8 calcium fluorescence, agonist; activation, % at 3 µM; actives 20% (n = 390); AID 434963, 2010;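 active = mean activation above about 20% derived from the earlier single-dose screen, limit read from the data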;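 note: peak over minimum fluorescence ratio per well during a 100 second FLIPR read; 0% = DMSO alone and 100% = oxytocin high control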
V1R ag counter 3x = V1a receptor agonists, calcium signal, counter-screen for OXTR agonist project, triplicate, fluorescence, CHO-V1R cells. shares compounds with OXTR ag. Fluo-8 calcium fluorescence. activation, % at 3 µM. actives 10% (n = 390);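 active = mean activation over triplicate exceeds the hit threshold set in the earlier primary screen, cut at about 20% in these data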;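 note: peak over basal fluorescence ratio within a 100 second read; 0% = DMSO alone and 100% = 3 nM vasopressin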
Numbers without * were called inactive. This is a sample that favours compounds with a hit; in the whole collection about 2.7% have one here.

Results for CCOC(=O)c1csc(-c2ccc(OC)c(OC)c2)n1 ?
V1aR counter: -1; OX1R antag-1: 17; OXTR potentiate: -1; OXTR ag: -2; OX1R antag-2: -23; CHO parental Ca: -5

Results for Cc1nc2ccc(C(=O)N3CCCC(CO)(Cc4ccc(F)cc4F)C3)cc2nc1C (stereo unspecified) ?
V1aR counter: 5; OX1R antag-1: 11; OXTR potentiate: -12; OXTR ag: 2; OX1R antag-2: -35; CHO parental Ca: -19

Results for Clc1cccc2c1Sc1ccccc1CC2N1CCNCC1 (stereo unspecified) ?
V1aR counter: 16; OX1R antag-1: 9; OXTR potentiate: -7; OXTR ag: 22*; OX1R antag-2: 10; CHO parental Ca: 11; OXTR ag confirm: 8; V1R ag counter 3x: 5

Results for CCCN1C(C)C(C(=O)OCC)=CN(Cc2cccc(I)c2)S1(=O)=O (stereo unspecified) ?
OX1R antag-1: 11; OX1R antag-2: -8; CHO parental Ca: -31

Results for Cc1ccc2ncccc2c1 ?
V1aR counter: 2; OX1R antag-1: -5; OXTR potentiate: -8; OXTR ag: 0; OX1R antag-2: 8; CHO parental Ca: -14

How did Cc1ccc(NC(=O)c2cccc(-n3cnnn3)c2)cc1Cl do in these assays?
V1aR counter: 4; OX1R antag-1: -3; OXTR potentiate: 0; OXTR ag: 1; OX1R antag-2: -7; CHO parental Ca: -15

What do the screens show for `[O-][n+]1cccc2c(Br)cc(Br)c(O)c21`?
V1aR counter: 0; OX1R antag-1: 44; OXTR potentiate: -11; OXTR ag: -1; OX1R antag-2: 13; CHO parental Ca: 30*

What do the screens show for `O=c1c2cc(NC(=S)NCCCN3CCC(Cc4ccccc4)CC3)ccc2nc2n1CCCCC2`?
V1aR counter: 14; OX1R antag-1: 16; OXTR potentiate: -27; OXTR ag: 20*; OX1R antag-2: -4; CHO parental Ca: -6; OXTR ag confirm: 16; V1R ag counter 3x: 14

How did COc1cc(CN2CCCC(C(=O)N3CCc4ccccc4C3)C2)cc(OC)c1OC (stereo unspecified) do in these assays?
V1aR counter: 0; OX1R antag-1: 3; OXTR potentiate: -12; OXTR ag: 1; OX1R antag-2: -28; CHO parental Ca: -25

How did COc1ccc(NS(=O)(=O)c2ccc(C(=O)NCC3(N4CCOCC4)CCCCC3)cc2)cc1 do in these assays?
V1aR counter: 18; OX1R antag-1: 3; OXTR potentiate: -9; OXTR ag: 24*; OX1R antag-2: 8; CHO parental Ca: -18; OXTR ag confirm: 16; V1R ag counter 3x: 10

Results for Cc1cc(C(=O)NNC(=S)Nc2ccccc2)nn1C ?
V1aR counter: 1; OX1R antag-1: 35; OXTR potentiate: -15; OXTR ag: 0; OX1R antag-2: -9; CHO parental Ca: -5

Results for CCn1c(=O)c(C(=O)Nc2ncccc2C)c(O)c2ccccc21 ?
V1aR counter: 20; OX1R antag-1: 26; OXTR potentiate: -6; OXTR ag: 32*; OX1R antag-2: -17; CHO parental Ca: -6; OXTR ag confirm: 6; V1R ag counter 3x: 33*

Results for O=C(CCCN1C(=O)c2cccnc2C1=O)Nc1ccc(F)cc1Cl ?
V1aR counter: 0; OX1R antag-1: 3; OXTR potentiate: -2; OXTR ag: 0; OX1R antag-2: 5; CHO parental Ca: 5

Results for Cc1ccc(COc2ccc(CNCCCN3CCCCCC3=O)cc2)cc1 ?
V1aR counter: 3; OX1R antag-1: 21; OXTR potentiate: -13; OXTR ag: 3; OX1R antag-2: -24; CHO parental Ca: -18

How did CCCC1(c2ccccc2)NC(=O)N(CC(=O)Nc2cc(C)ccc2OC)C1=O (stereo unspecified) do in these assays?
V1aR counter: 7; OX1R antag-1: 11; OXTR potentiate: -12; OXTR ag: 24*; OX1R antag-2: -8; CHO parental Ca: -12; OXTR ag confirm: 10; V1R ag counter 3x: 4

How did Cc1ccc(N/C(N)=N/c2nc(C)cc(C)n2)cc1 do in these assays?
V1aR counter: 7; OX1R antag-1: 18; OXTR potentiate: -12; OXTR ag: 7; OX1R antag-2: 7; CHO parental Ca: 3

How did O=C(c1cccc([N+](=O)[O-])c1)N1CCN(S(=O)(=O)/C=C/c2ccccc2)CC1 do in these assays?
V1aR counter: 1; OX1R antag-1: 4; OXTR potentiate: -8; OXTR ag: -2; OX1R antag-2: -13; CHO parental Ca: -22

Results for Cc1cc(C)c2c(=O)n(CC(=O)Nc3cccc(Cl)c3C)sc2n1 ?
V1aR counter: 19; OX1R antag-1: 8; OXTR potentiate: -10; OXTR ag: 42*; OX1R antag-2: 3; CHO parental Ca: 6; OXTR ag confirm: 20*; V1R ag counter 3x: 21*

How did COc1ccc(C(=O)CSc2nnc(CNc3ccc(C)cc3C)o2)cc1 do in these assays?
V1aR counter: 11; OX1R antag-1: 19; OXTR potentiate: -22; OXTR ag: 25*; OX1R antag-2: 15; CHO parental Ca: 15; OXTR ag confirm: 2; V1R ag counter 3x: 3

Results for Nc1cc(=O)[nH]c(SCc2ccc(Cl)cc2Cl)n1 ?
V1aR counter: 14; OX1R antag-1: 7; OXTR potentiate: -22; OXTR ag: 22*; OX1R antag-2: 4; CHO parental Ca: 33; OXTR ag confirm: 11; V1R ag counter 3x: 10

What do the screens show for `Cc1oc2c(C)c3oc(=O)c(CCC(=O)O)c(C)c3cc2c1-c1ccccc1`?
V1aR counter: 0; OX1R antag-1: 14; OXTR potentiate: -11; OXTR ag: 0; OX1R antag-2: -15; CHO parental Ca: -13

Source: PubChem BioAssay (The Scripps Research Institute Molecular Screening Center)
